Data reported in ChEMBL document CHEMBL3734675, “Synthesis, antimycobacterial and antibacterial activity of fluoroquinolone derivatives containing an 3-alkoxyimino-4-(cyclopropylanimo)methylpyrrolidine moiety” (2015).
Values after ≈ are worked out from the molar mass of the structure shown.

How the values were obtained:
Type in all cases: functional
[1] = system: Pseudomonas aeruginosa; assay: Antibacterial activity against Pseudomonas aeruginosa 14-15 after 18 to 24 hrs by two-fold serial dilution method
How it was run: (§1)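 Twofold serial dilution in agar media against Gram-positive and Gram-negative strains. Plates incubated at 35 °C for 18–24 h. MIC read as the lowest compound concentration giving complete inhibition of bacterial growth.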

[2] = system: Staphylococcus epidermidis; assay: Antibacterial activity against methicillin-resistant Staphylococcus epidermidis 14-22 after 18 to 24 hrs by two-fold serial dilution method
How it was run: (§2)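 Agar media, standard twofold serial dilution. MIC is the lowest concentration giving complete inhibition of bacterial growth after incubation at 35 °C for 18–24 h. Ciprofloxacin and levofloxacin were run as comparators.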

[3] = system: Staphylococcus aureus; assay: Antibacterial activity against methicillin-sensitive Staphylococcus aureus 14-4 after 18 to 24 hrs by two-fold serial dilution method; how it was run: as §1
[4] = system: Pseudomonas aeruginosa; assay: Antibacterial activity against Pseudomonas aeruginosa 14-16 after 18 to 24 hrs by two-fold serial dilution method; how it was run: as §1
[5] = system: Klebsiella pneumoniae; assay: Antibacterial activity against Klebsiella pneumoniae 14-2 after 18 to 24 hrs by two-fold serial dilution method; how it was run: as §1
[6] = system: Enterococcus faecium; assay: Antibacterial activity against Enterococcus faecium 14-2 after 18 to 24 hrs by two-fold serial dilution method; how it was run: as §1
[7] = system: Escherichia coli; assay: Antibacterial activity against extended-spectrum beta-lactamase producing Escherichia coli 14-2 after 18 to 24 hrs by two-fold serial dilution method; how it was run: as §1
[8] = system: Staphylococcus aureus; assay: Antibacterial activity against methicillin-resistant Staphylococcus aureus 14-4 after 18 to 24 hrs by two-fold serial dilution method; how it was run: as §2
[9] = system: Escherichia coli; assay: Antibacterial activity against Escherichia coli 14-2 after 18 to 24 hrs by two-fold serial dilution method; how it was run: as §1
[10] = system: Staphylococcus epidermidis; assay: Antibacterial activity against methicillin-resistant Staphylococcus epidermidis 14-37 after 18 to 24 hrs by two-fold serial dilution method; how it was run: as §2
[11] = system: Staphylococcus aureus; assay: Antibacterial activity against methicillin-sensitive Staphylococcus aureus 14-1 after 18 to 24 hrs by two-fold serial dilution method; how it was run: as §1
[12] = system: Escherichia coli; assay: Antibacterial activity against extended-spectrum beta-lactamase producing Escherichia coli 14-1 after 18 to 24 hrs by two-fold serial dilution method; how it was run: as §1
[13] = system: Klebsiella pneumoniae; assay: Antibacterial activity against extended-spectrum beta-lactamase producing Klebsiella pneumoniae 14-18 after 18 to 24 hrs by two-fold serial dilution method; how it was run: as §1
[14] = system: Staphylococcus epidermidis; assay: Antibacterial activity against methicillin-resistant Staphylococcus epidermidis 14-39 after 18 to 24 hrs by two-fold serial dilution method; how it was run: as §2
[15] = system: Staphylococcus aureus; assay: Antibacterial activity against Staphylococcus aureus CMCC 26003 after 18 to 24 hrs by two-fold serial dilution method; how it was run: as §1
[16] = system: Staphylococcus aureus; assay: Antibacterial activity against methicillin-resistant Staphylococcus aureus 14-5 after 18 to 24 hrs by two-fold serial dilution method; how it was run: as §2
[17] = system: Staphylococcus aureus; assay: Antibacterial activity against methicillin-sensitive Staphylococcus aureus 14-3 after 18 to 24 hrs by two-fold serial dilution method; how it was run: as §1
[18] = system: Klebsiella pneumoniae; assay: Antibacterial activity against Klebsiella pneumoniae 14-4 after 18 to 24 hrs by two-fold serial dilution method; how it was run: as §1
[19] = system: Klebsiella pneumoniae; assay: Antibacterial activity against Klebsiella pneumoniae 14-3 after 18 to 24 hrs by two-fold serial dilution method; how it was run: as §1
[20] = system: Enterococcus faecalis; assay: Antibacterial activity against Enterococcus faecalis 14-1 after 18 to 24 hrs by two-fold serial dilution method; how it was run: as §1
[21] = system: Klebsiella pneumoniae; assay: Antibacterial activity against Klebsiella pneumoniae 14-1 after 18 to 24 hrs by two-fold serial dilution method; how it was run: as §1
[22] = system: Pseudomonas aeruginosa; assay: Antibacterial activity against Pseudomonas aeruginosa 14-14 after 18 to 24 hrs by two-fold serial dilution method; how it was run: as §1
[23] = system: Klebsiella pneumoniae; assay: Antibacterial activity against extended-spectrum beta-lactamase producing Klebsiella pneumoniae 14-17 after 18 to 24 hrs by two-fold serial dilution method; how it was run: as §1
[24] = system: Escherichia coli; assay: Antibacterial activity against Escherichia coli 14-1 after 18 to 24 hrs by two-fold serial dilution method; how it was run: as §1
[25] = system: Staphylococcus epidermidis; assay: Antibacterial activity against methicillin-resistant Staphylococcus epidermidis 14-21 after 18 to 24 hrs by two-fold serial dilution method; how it was run: as §2
[26] = system: Streptococcus pneumoniae; assay: Antibacterial activity against methicillin-resistant Streptococcus pneumoniae ATCC 19615 after 18 to 24 hrs by two-fold serial dilution method; how it was run: as §2
[27] = system: Enterococcus faecium; assay: Antibacterial activity against Enterococcus faecium 14-5 after 18 to 24 hrs by two-fold serial dilution method; how it was run: as §1
[28] = system: Enterococcus faecalis; assay: Antibacterial activity against Enterococcus faecalis 14-2 after 18 to 24 hrs by two-fold serial dilution method; how it was run: as §1
[29] = system: Escherichia coli; assay: Antibacterial activity against Escherichia coli ATCC 25922 after 18 to 24 hrs by two-fold serial dilution method; how it was run: as §1
[30] = system: Klebsiella pneumoniae; assay: Antibacterial activity against extended-spectrum beta-lactamase producing Klebsiella pneumoniae 14-19 after 18 to 24 hrs by two-fold serial dilution method; how it was run: as §1
[31] = system: Enterococcus faecium; assay: Antibacterial activity against Enterococcus faecium 14-6 after 18 to 24 hrs by two-fold serial dilution method; how it was run: as §1
[32] = system: Staphylococcus epidermidis; assay: Antibacterial activity against methicillin-sensitive Staphylococcus epidermidis 14-2 after 18 to 24 hrs by two-fold serial dilution method; how it was run: as §1
[33] = system: Pseudomonas aeruginosa; assay: Antibacterial activity against Pseudomonas aeruginosa ATCC 27853 after 18 to 24 hrs by two-fold serial dilution method; how it was run: as §1
[34] = system: Pseudomonas aeruginosa; assay: Antibacterial activity against Pseudomonas aeruginosa 14-9 after 18 to 24 hrs by two-fold serial dilution method; how it was run: as §1

Row | SMILES | MIC [1] | MIC [2] | MIC [3] | MIC [4] | MIC [5] | MIC [6] | MIC [7] | MIC [8] | MIC [9] | MIC [10] | MIC [11] | MIC [12] | MIC [13] | MIC [14] | MIC [15] | MIC [16] | MIC [17] | MIC [18] | MIC [19] | MIC [20] | further results
1 | C[C@H]1COc2c(N3C/C(=N/OCc4ccccc4)C(CNC4CC4)C3)c(F)cc3c(=O)c(C(=O)O)cn1c23 (some centres not stated) | 64 µg/mL (≈ 123 µM) | 4 µg/mL (≈ 7.68 µM) | 0.06 µg/mL (≈ 0.115 µM) | 32 µg/mL (≈ 61.5 µM) | 64 µg/mL (≈ 123 µM) | 4 µg/mL (≈ 7.68 µM) | > 64 µg/mL | 4 µg/mL (≈ 7.68 µM) | > 64 µg/mL | 2 µg/mL (≈ 3.84 µM) | 2 µg/mL (≈ 3.84 µM) | 2 µg/mL (≈ 3.84 µM) | 32 µg/mL (≈ 61.5 µM) | 4 µg/mL (≈ 7.68 µM) | < 0.008 µg/mL | 4 µg/mL (≈ 7.68 µM) | 0.125 µg/mL (≈ 0.24 µM) | 64 µg/mL (≈ 123 µM) | 64 µg/mL (≈ 123 µM) | 16 µg/mL (≈ 30.7 µM) | MIC [21]: 32 µg/mL (≈ 61.5 µM); MIC [22]: 64 µg/mL (≈ 123 µM); MIC [23]: 32 µg/mL (≈ 61.5 µM); MIC [24]: > 64 µg/mL; MIC [25]: 8 µg/mL (≈ 15.4 µM); MIC [26]: 0.125 µg/mL (≈ 0.24 µM); MIC [27]: 8 µg/mL (≈ 15.4 µM); MIC [28]: 0.5 µg/mL (≈ 0.961 µM); MIC [29]: 1 µg/mL (≈ 1.92 µM); MIC [30]: 64 µg/mL (≈ 123 µM); MIC [31]: 16 µg/mL (≈ 30.7 µM); MIC [32]: 8 µg/mL (≈ 15.4 µM); MIC [33]: 32 µg/mL (≈ 61.5 µM); MIC [34]: 16 µg/mL (≈ 30.7 µM)
2 | CO/N=C1/CN(c2c(F)cc3c(=O)c(C(=O)O)cn4c3c2OC[C@@H]4CF)CC1(C)CNC1CC1 (some centres not stated) | 128 µg/mL (≈ 269 µM) | 4 µg/mL (≈ 8.39 µM) | 0.03 µg/mL (≈ 0.063 µM) | 64 µg/mL (≈ 134 µM) | > 128 µg/mL | 8 µg/mL (≈ 16.8 µM) | > 128 µg/mL | 8 µg/mL (≈ 16.8 µM) | > 128 µg/mL | 16 µg/mL (≈ 33.6 µM) | 4 µg/mL (≈ 8.39 µM) | 8 µg/mL (≈ 16.8 µM) | 32 µg/mL (≈ 67.2 µM) | 2 µg/mL (≈ 4.2 µM) | < 0.008 µg/mL | 4 µg/mL (≈ 8.39 µM) | 0.03 µg/mL (≈ 0.063 µM) | 128 µg/mL (≈ 269 µM) | 128 µg/mL (≈ 269 µM) | 16 µg/mL (≈ 33.6 µM) | MIC [21]: > 128 µg/mL; MIC [22]: 128 µg/mL (≈ 269 µM); MIC [23]: 32 µg/mL (≈ 67.2 µM); MIC [24]: > 128 µg/mL; MIC [25]: 16 µg/mL (≈ 33.6 µM); MIC [26]: 0.25 µg/mL (≈ 0.525 µM); MIC [27]: 4 µg/mL (≈ 8.39 µM); MIC [28]: 0.5 µg/mL (≈ 1.05 µM); MIC [29]: 2 µg/mL (≈ 4.2 µM); MIC [30]: > 128 µg/mL; MIC [31]: 16 µg/mL (≈ 33.6 µM); MIC [32]: 16 µg/mL (≈ 33.6 µM); MIC [33]: 32 µg/mL (≈ 67.2 µM); MIC [34]: 32 µg/mL (≈ 67.2 µM)
3 | CC1(CNC2CC2)CN(c2nc3c(cc2F)c(=O)c(C(=O)O)cn3C2CC2)C/C1=N/OCc1ccccc1 (configuration not stated) | 128 µg/mL (≈ 246 µM) | 4 µg/mL (≈ 7.7 µM) | 0.5 µg/mL (≈ 0.962 µM) | 128 µg/mL (≈ 246 µM) | 64 µg/mL (≈ 123 µM) | 4 µg/mL (≈ 7.7 µM) | > 128 µg/mL | 2 µg/mL (≈ 3.85 µM) | > 128 µg/mL | 2 µg/mL (≈ 3.85 µM) | 2 µg/mL (≈ 3.85 µM) | 32 µg/mL (≈ 61.6 µM) | 128 µg/mL (≈ 246 µM) | 2 µg/mL (≈ 3.85 µM) | < 0.008 µg/mL | 2 µg/mL (≈ 3.85 µM) | 0.5 µg/mL (≈ 0.962 µM) | > 128 µg/mL | > 128 µg/mL | 64 µg/mL (≈ 123 µM) | MIC [21]: 64 µg/mL (≈ 123 µM); MIC [22]: 128 µg/mL (≈ 246 µM); MIC [23]: 128 µg/mL (≈ 246 µM); MIC [24]: > 128 µg/mL; MIC [25]: 8 µg/mL (≈ 15.4 µM); MIC [26]: 0.5 µg/mL (≈ 0.962 µM); MIC [27]: 2 µg/mL (≈ 3.85 µM); MIC [28]: 0.25 µg/mL (≈ 0.481 µM); MIC [29]: 1 µg/mL (≈ 1.92 µM); MIC [30]: 128 µg/mL (≈ 246 µM); MIC [31]: 4 µg/mL (≈ 7.7 µM); MIC [32]: 16 µg/mL (≈ 30.8 µM); MIC [33]: 64 µg/mL (≈ 123 µM); MIC [34]: 64 µg/mL (≈ 123 µM)
